Data taken from publication PMC7115577 (Peptides, 2005).

Tests used:
Format in all cases: cell-based
guinea pig ileum = details: calyculin 100 nM, BK 20 nM, BPP9α 20 nM
Summary of the method: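 Ileum segments (1.5 cm) in Tyrode at 37 °C, isotonic recording under 500 mg resting tension. The phosphatase inhibitor was added either at the peak of the BK contraction, before the potentiating peptide, or 1 min before the combined BK/peptide challenge, with washes between. Traces are from four to six separate experiments.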

[1] = tested on: human polymorphonuclear leukocytes (PMN); assay: Chemotaxis assay
[2] = tested on: isolated guinea pig ileum (GPI); assay: Potentiation of the BK-induced contraction of GPI; details: analogue alone, cumulative GPI contraction curves
Summary of the method: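 Guinea pig ileum strips (1.5 cm) suspended in Tyrode solution at 37 °C; isotonic contractions recorded under 500 mg resting tension. Concentration–response curves were built for the agonist, and pD2 was derived from them.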

In the case of calyculin, the “influence on the potentiation of the BK-induced contraction” value (guinea pig ileum) is reported as “no influence”.
In the case of `CC(C)C[C@H](NP(=O)(O)O[C@@H]1O[C@@H](C)[C@H](O)[C@@H](O)[C@H]1O)C(=O)N[C@@H](Cc1c[nH]c2ccccc12)C(=O)O` [phosphoramidon], the “migration index (MI) of BK in the presence of inhibitor” value ([1]; BK 10^−8 M, phosphoramidon 10^−7 M, 5 min preincubation) is reported as 1.19 ± 0.03.
`C[C@H](N[C@@H](CCc1ccccc1)C(=O)O)C(=O)N1[C@H](C(=O)O)C[C@@H]2CCC[C@@H]21` [ramiprilat] was tested, and the “effect on migratory activity of the nonpeptide agonist FR190997” value [1] was “could not be accelerated” and the “migration index (MI) of BK in the presence of inhibitor” value ([1]; BK 10^−7 M, ramiprilat 10 nM) was 1.69 ± 0.26.
For “DArg-Arg-Pro-Hyp-Gly-Thi-Ser-Pro-ɛAbu(ßPh)-Arg”, the “pD2-value of enzymatically more stable BK analogue” value [2] was 6.65 ± 0.14.
